Assay results: ChEMBL document CHEMBL3588837, “Development and validation of a novel assay to identify radiosensitizers that target nucleophosmin 1” (Bioorg Med Chem, 2015)
Calls of active or inactive are those of the source. No cut-off for these calls is given here.

How the values were obtained:
[1] = tested on: Nucleophosmin (Homo sapiens), P06748 [T199N]; experiment: (§1) Inhibition of phosphorylated NPM1 recruitment to chromatic in 6 Gy irradiated human A549 cells assessed as band intensity ratio of protein solubility measured as extraction of pT199NPM1 pretreated 30 mins and measured after 90 mins of irradiation at 25 uM by Western blot analysis in presence of high NP-40 lysis buffer relative to DMSO control; format: cell-based
Nucleophosmin (Homo sapiens), P06748 [T199N], sequence (P06748 whole entry T199N): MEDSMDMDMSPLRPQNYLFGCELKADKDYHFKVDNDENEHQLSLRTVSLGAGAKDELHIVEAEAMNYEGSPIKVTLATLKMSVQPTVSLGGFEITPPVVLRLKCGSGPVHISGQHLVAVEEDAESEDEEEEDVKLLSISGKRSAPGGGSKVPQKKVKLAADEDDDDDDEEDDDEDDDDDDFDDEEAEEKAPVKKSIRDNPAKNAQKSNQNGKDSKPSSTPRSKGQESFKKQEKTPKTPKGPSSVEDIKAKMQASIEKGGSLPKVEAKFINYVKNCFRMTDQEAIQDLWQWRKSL
How it was run: (§2)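 A549 cells at 70–80% confluency were exposed to compound for 30 min, given 6 Gy from a Cs137 source at 2 Gy/min, and held 90 min at 37°C. Equal protein was run on 10% SDS-PAGE and immunoblotted for pT199 NPM1 and total NPM1. Band intensity ratio = (compound+6 Gy)/(DMSO+6 Gy).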

[2] = tested on: Nucleophosmin (Homo sapiens), P06748 [T199N]; experiment: Inhibition of phosphorylated NPM1 recruitment to chromatic in 6 Gy irradiated human A549 cells assessed as increase in protein solubility as extraction of pT199NPM1 pretreated 30 mins and measured after 90 mins of irradiation at 10 uM by Western blot analysis; format: cell-based
How it was run: (§3)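 Drug or DMSO at various concentrations was present on A549 cells for 30 min before, during, and 90 min after 0 or 6 Gy. Nuclear proteins were extracted in 420 mM NaCl high salt buffer and blotted for pT199 NPM1. Buffer-soluble pNPM1 in irradiated cells was quantified relative to non-irradiated cells (±SD, N=3). EC50 was taken from the band intensity plot.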

Nucleophosmin [3] = molecular target: T1, Nucleophosmin (Homo sapiens, UniProt P06748, T199N); experiment: Inhibition of phosphorylated NPM1 recruitment to chromatic in 6 Gy irradiated human A549 cells assessed as increase in protein solubility as extraction of pT199NPM1 pretreated 30 mins and measured after 90 mins of irradiation by Western blot analysis; format: cell-based; how it was run: as §3
T1 sequence (P06748 whole entry T199N): as above

[4] = tested on: Nucleophosmin (Homo sapiens), P06748 [T199N]; experiment: Inhibition of phosphorylated NPM1 recruitment to chromatic in 6 Gy irradiated human A549 cells assessed as extraction of pT199NPM1 pretreated 30 mins and measured after 90 mins of irradiation at 25 uM by Western blot analysis in presence of high salt lysis buffer; format: cell-based
How it was run: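 A549 cells were dosed with 25 μM drug for 30 min, irradiated, and incubated 90 min. Nuclei were isolated on ice, then extracted in high salt buffer (10 mM HEPES pH 7.2, 420 mM NaCl, 1.5 mM MgCl2, 0.5 mM DTT, 25% glycerol). Extracts were immunoblotted for pT199 NPM1 and total NPM1.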

[5] = tested on: Nucleophosmin (Homo sapiens), P06748 [T199N]; experiment: Inhibition of phosphorylated NPM1 recruitment to chromatic in 6 Gy irradiated human A549 cells assessed as extraction of pT199NPM1 pretreated 30 mins and measured after 90 mins of irradiation at 25 uM by Western blot analysis in presence of high NP-40 lysis buffer; format: cell-based
[6] = tested on: Nucleophosmin (Homo sapiens), P06748 [T199N]; experiment: Inhibition of phosphorylated NPM1 recruitment to chromatic in 6 Gy irradiated human A549 cells assessed as extraction of pT199NPM1 pretreated 30 mins and measured after 90 mins of irradiation at 25 uM by Western blot analysis in presence of high RIPA lysis buffer; format: cell-based
[7] = tested on: Nucleophosmin (Homo sapiens), P06748 [T199N]; experiment: Inhibition of phosphorylated NPM1 recruitment to chromatic in 6 Gy irradiated human IMR90 cells assessed as extraction of pT199NPM1 pretreated 30 mins and measured after 90 mins of irradiation at 25 uM by Western blot analysis relative to DMSO control in presence of high NP-40 lysis buffer; format: cell-based; conditions: IMR-90
How it was run: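 IMR-90 normal lung fibroblasts, grown in DMEM, received 25 μM drug for 30 min, were irradiated, and were incubated 90 min. Total lysate was prepared with NP-40 lysis buffer and analysed by Western blot for pT199 NPM1.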

[8] = tested on: Nucleophosmin (Homo sapiens), P06748 [T199N]; experiment: as §1, with “2.5” for “25”; format: cell-based
Nucleophosmin [9] = molecular target: T1, Nucleophosmin; experiment: (§4) Inhibition of phosphorylated NPM1 recruitment to chromatic in 6 Gy irradiated human A549 cells assessed as extraction of pT199NPM1 pretreated 30 mins and measured after 90 mins of irradiation by Western blot analysis in presence of high NP-40 lysis buffer; format: cell-based
[10] = tested on: Nucleophosmin (Homo sapiens), P06748 [T199N]; experiment: as §4, with “assessed as increase in protein solubility” for “assessed”, “analysis relative to YTR107” for “analysis”; format: cell-based
NCI-H460 = experiment: Radiodensitization of 6 Gy irradiated human H460 cells assessed as colony formation pretreated 30 mins followed by irradiated for 90 mins and washed off measured after 10 to 14 days incubation at 5 uM by trypan blue assay; format: functional, cell-based
How it was run: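 H460 cells, grown in RPMI-1640, were plated in T25 flasks and exposed to 5 μM drug at 37°C for 30 min. They were then irradiated at various radiation doses and incubated 90 min. Drug was washed off with PBS and fresh medium added. Flasks were kept 10–14 days, and colonies were stained with trypan blue and counted.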

[11] = molecular target: Nucleophosmin (Homo sapiens) (UniProt P06748); experiment: Inhibition of phosphorylated NPM1 recruitment to chromatic in 6 Gy irradiated human A549 cells assessed as increase in solubility of protein pretreated 30 mins and measured after 90 mins of irradiation at 2.5 to 5 uM by Western blot analysis relative to DMSO control in presence of high NP-40 lysis buffer; format: cell-based
Nucleophosmin (Homo sapiens), sequence (P06748 whole entry): as the sequence (P06748 whole entry T199N) above, with N199T counted along it

[12] = tested on: Nucleophosmin (Homo sapiens), P06748 [T199N]; experiment: Inhibition of phosphorylated NPM1 recruitment to chromatic in 6 Gy irradiated human A549 cells assessed as extraction of pT199NPM1 pretreated 30 mins and measured after 90 mins of irradiation at 2.5 uM by Western blot analysis relative to DMSO control in presence of high NP-40 lysis buffer; format: cell-based; how it was run: as §2
[13] = molecular target: Nucleophosmin (Homo sapiens) (UniProt P06748); experiment: Inhibition of phosphorylated NPM1 recruitment to chromatic in 6 Gy irradiated human A549 cells assessed as increase in solubility of protein pretreated 30 mins and measured after 90 mins of irradiation at 5 uM by Western blot analysis relative to DMSO control in presence of high NP-40 lysis buffer; format: cell-based

| Compound | Ratio [1] | further results |
| --- | --- | --- |
| COC(=O)c1ccc(Cn2c(C)c(C=C3C(=O)NC(=O)NC3=O)c3ccccc32)cc1 | 1.48 | – |
| COc1cc(Cn2c(C)c(C=C3C(=O)NC(=S)NC3=O)c3ccccc32)cc(OC)c1OC | 1.97 | – |
| Cc1c(C=C2C(=O)NC(=S)NC2=O)c2ccccc2n1Cc1ccccc1 | 1.96 | – |
| Cc1c(C=C2C(=O)NC(=S)NC2=O)c2ccccc2n1Cc1ccccc1C(F)(F)F | 1.54 | – |
| Cc1c(C=C2C(=O)NC(=O)NC2=O)c2ccccc2n1Cc1ccccc1 | 1.53 | – |
| N#Cc1ccc(Cn2cc(C=C3C(=O)NC(=O)NC3=O)c3ccccc32)cc1 | 1.51 | Activity [2]: Active; EC50 (Nucleophosmin [3]): 9.7 µM; Activity [4]: Active; Activity [5]: Active; Activity [6]: Active; Activity [7]: inactive |
| COc1cc(Cn2c(C)c(C=C3C(=O)NC(=O)NC3=O)c3ccccc32)cc(OC)c1OC | 1.16 | – |
| Cc1c(C=C2C(=O)NC(=S)NC2=O)c2ccccc2n1Cc1ccccc1Br | 1.68 | – |
| Cc1c(C=C2C(=O)NC(=O)NC2=O)c2ccccc2n1Cc1ccc(Br)cc1 | 1.23 | – |
| COC(=O)c1ccc(Cn2c(C)c(C=C3C(=O)NC(=S)NC3=O)c3ccccc32)cc1 | 1.74 | – |
| Cc1c(C=C2C(=O)NC(=S)NC2=O)c2ccccc2n1Cc1ccc(Br)cc1 | – | Ratio [8]: 1.78; EC50 (Nucleophosmin [9]): 2.5 µM; fold change (FC) [10]: 4; Activity (NCI-H460): Active |
| COc1ccc(Cn2c(C)c(C=C3C(=O)NC(=S)NC3=O)c3ccccc32)c(OC)c1 | 1.22 | – |
| COc1cc(Cn2c(C)c(C=C3C(=O)NC(=O)NC3=O)c3ccccc32)cc(OC)c1 | 1.63 | Activity [11]: inactive |
| Cc1c(C=C2C(=O)NC(=O)NC2=O)c2ccccc2n1Cc1ccccc1Br | 1.05 | – |
| Cc1c(C=C2C(=O)NC(=S)NC2=O)c2ccccc2n1Cc1ccc(C#N)cc1 | 1.86 | – |
| COc1cc(Cn2c(C)c(C=C3C(=O)NC(=S)NC3=O)c3ccccc32)cc(OC)c1 | 1.97 | – |
| Cc1c(C=C2C(=O)NC(=O)NC2=O)c2ccccc2n1Cc1ccc(C#N)cc1 | 1.58 | Activity [12]: inactive; Activity [13]: Active |
| Cc1c(C=C2C(=O)NC(=O)NC2=O)c2ccccc2n1Cc1ccccc1C(F)(F)F | 1.16 | – |
